Most compounds without a hit are left out; they make up all but 3% or so of the library.
C2C12 statin = suppression of simvastatin myotoxicity. 330,000 compounds, 0.78% hits. AID 602340. rescue of ATP level, % at 7.49 µM. C2C12 myotubes + simvastatin, ATP luminescence, 48 h; scaled: DMSO 0, geranylgeraniol control 100;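 active means mean ATP rescue above about 67%, or every replicate alone reaching that limit, limit read from the data, passing the limit was not always enough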;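 further: myotubes were challenged with 10 µM simvastatin during compound exposure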
S100A4 MyoIIA = inhibitors of human S100A4 binding to myosin IIA peptide | S100A4/TAMRA-MyoIIA peptide fluorescence polarization | inhibition, % at 10.7 µM | P26447 | 360,000 compounds, 0.14% hits;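 active means mean inhibition of at least 70% across replicates, with every replicate also reaching that level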
Target sequence (P26447 whole entry, looked up): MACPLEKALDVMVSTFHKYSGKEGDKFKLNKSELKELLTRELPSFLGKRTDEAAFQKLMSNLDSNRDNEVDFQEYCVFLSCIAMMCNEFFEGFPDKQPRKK
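Material: human S100A4 monomer with TAMRA-labelled myosin IIA peptide; buffer or medium: HEPES pH 7.2 with CaCl2, KCl, NaCl, DTT, Triton; compound dosing: one concentration per compound; schedule: 5 min incubation before reading; benchmarks: neutral control DMSO, positive control TFP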
PGC1a acetyl inh = PGC1a acetylation modulation, inhibitor mode | U2OS PGC1a acetylation, AlphaScreen anti-acetyl-lysine; with virally co-expressed GCN5 acetyltransferase | inhibition, % at 15.6 µM | 350,000 compounds, 0.17% hits | AID 651687;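 active means every replicate shows inhibition of at least 40%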;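 further: 0% = neutral control wells and 100% = positive control wells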
SIRT5 block = blocks human SIRT5 desuccinylation of peptide; Q9NXA8; Purified SirT5, succinyl-peptide AMC, trypsin-coupled fluorescence; AID 652115; 330,000 compounds, 1.1% hits; inhibition, % at 15 µM; in the data active means inhibition above about 15%
Target sequence (Q9NXA8 whole entry, looked up): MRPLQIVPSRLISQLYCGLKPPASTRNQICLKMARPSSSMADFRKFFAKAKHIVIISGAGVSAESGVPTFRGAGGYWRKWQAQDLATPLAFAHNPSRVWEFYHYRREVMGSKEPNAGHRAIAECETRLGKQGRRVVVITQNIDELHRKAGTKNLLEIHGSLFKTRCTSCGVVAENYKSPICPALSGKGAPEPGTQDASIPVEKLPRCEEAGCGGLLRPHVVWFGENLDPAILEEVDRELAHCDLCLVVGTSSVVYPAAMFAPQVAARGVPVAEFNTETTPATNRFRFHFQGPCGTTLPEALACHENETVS
Cneo AK release = causes C. neoformans cell lysis. AID 651654. adenylate kinase release luminescence, 4 h; normalised: neutral wells 0, clomiphene wells 100. 360,000 compounds, 0.2% hits. lysis activity, % at 15 µM;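 active means mean lysis activity across replicates of at least 80%, whatever share of replicates individually reach that level; inactive means mean lysis activity below 80%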
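Signal: Adenylate kinase release luminescence | Assay system: Log-phase Cryptococcus neoformans yeast cells | Input: Cells at 5 × 10^6 per mL | Buffer or medium: Fresh YPD growth medium | Compound: Single dose | Schedule: Static 4 h at 37 °C with compound, 1 h detection | Controls: Clomiphene | Read-out: Luminescence rise reflecting yeast cell lysis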
rRNA inh HTS = selective bacterial rRNA inhibition in E. coli | E. coli WT GFP vs humanized-ribosome RFP mutants, fluorescence, 24 h; stronger effect = lower value; DMSO median 0, no signal -100 | 350,000 compounds, 1.6% hits | GFP signal change (wild-type ribosome), % (concentration not given with the values);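 active means significant combined selectivity score with lowered wild-type GFP, culture density cut under 30%, mutant RFP and density less affected; inactive means any of these conditions unmet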
An asterisk follows results filed as active; ? = inconclusive; . = no result shown.

SMILES	C2C12 statin	S100A4 MyoIIA	PGC1a acetyl inh	SIRT5 block	Cneo AK release	rRNA inh HTS
CCOc1ccc(N(CC(=O)Nc2ccc(C)c(F)c2)C2=NC3CS(=O)(=O)CC3S2)cc1 (stereo not drawn)	-3.3	-0.9	4.5	15.5*	0.4	10.4
Cc1ccc(NC(=S)NC(=O)c2ccc(F)cc2)cc1S(=O)(=O)Nc1ccccc1Cl	.	9.9	.	2.0	.	-26.2*
Nc1c(C=C2C=CC(=O)C=C2)c(=O)nc2sc(CC(=O)N3CCCCC3)nn12	2.0	-5.4	.	39.8*	1.4	5.8
COc1ccc(S(=O)(=O)Nc2ccc3c(c2)CC(=O)N([C@@H](C)CO)C[C@H](C)[C@H](CN(C)Cc2ccc(C(F)(F)F)cc2)O3)cc1	26.3	2.3	-4.0	21.7*	2.9	-0.4
COC(=O)[C@@H]1[C@@H](CO)[C@@H]2Cn3c(cccc3=O)[C@@H]2N1CC1CCOCC1	-8.3	87.6*	.	2.5	-0.1	3.2
O=C(Nc1cccc(Br)c1)c1ccc(CN2CCc3ccccc3C2)cc1	-29.7	-3.0	18.4	-31.7	-0.8	2.6
CC(C)NC(=O)Nc1ccc2c(c1)C(=O)N([C@@H](C)CO)C[C@@H](C)[C@@H](CN(C)C(=O)Nc1ccccc1)OCCCC[C@@H](C)O2	.	4.1	8.5	4.1	1.4	-2.3
O=C(c1ccc(S(=O)(=O)N2CCCC2)cc1)N1CCN(Cc2ccc3c(c2)OCO3)CC1	7.9	.	-5.8	.	-3.2	.
Cc1ccc(S(=O)(=O)N(C)C[C@@H]2Oc3ccc(NC(=O)Nc4c(C)noc4C)cc3CC(=O)N([C@@H](C)CO)C[C@H]2C)cc1	5.8	0.3	4.8	-2.5	-2.0	0.0
CS(=O)(=O)N1CCN(C(=O)c2ccccc2F)CC1	94.5*	.	8.5	.	0.7	.
COc1ccccc1Nc1ncnc2c1c(C)c(C)n2CCCN(C)C	3.3	-2.2	.	-3.2	0.2	6.2
S=C(NCCc1cccc(Cl)c1)NC1CCCCC1	-9.8	-1.7	-1.1	2.9	87.9*	-56.4
CCCC(=O)N1CCC2(CC1)CN(S(=O)(=O)c1ccc(C)cc1)[C@H](CO)c1[nH]c3cc(OC)ccc3c12	.	-4.2	-9.0	4.8	.	-2.7
CC(C(=O)NCC1CCCO1)n1cccc1C(=O)c1ccccc1 (stereo not drawn)	106.9*	.	-0.3	.	6.3	.
CC(C)(C)c1ccc(OCC(=O)N/N=C/c2cc(Br)ccc2OC(=O)c2ccco2)cc1	135.3*	.	11.2	.	-0.4	.
CCCC(=O)Nc1ccc2c(c1)C(=O)N(C)C[C@@H](OC)[C@@H](C)CN(Cc1ccccn1)[C@@H](C)CO2	4.5	11.6	-2.3	-7.7	0.7	-0.6
O=C(C[C@H]1C=C[C@H](NS(=O)(=O)c2ccccc2)[C@H](CO)O1)NCc1ccc(Cl)c(Cl)c1	26.6	-0.2	10.1	2.0	-14.7	-13.3
Cc1ccc(S(=O)(=O)Nc2ccc3c(c2)C(=O)N([C@@H](C)CO)C[C@H](C)[C@H](CN(C)Cc2ccc(C(=O)Nc4ccccc4N)cc2)O3)cc1	?	-1.7	-2.9	.	-1.7	3.9
CC(C)c1ccc(OCC(=O)NNC(=O)c2cnccn2)cc1	.	-4.4	.	-4.2	.	-28.1*
O=S1(=O)CC(N2CCN(CCO)CC2)CN1Cc1cn(Cc2cccc(C(F)(F)F)c2)nn1 (stereo not drawn)	.	7.3	.	23.4*	.	18.9
Cc1ccc(N=C2C(=O)Nc3ccc(Br)cc32)cc1	6.5	-2.0	6.1	15.3*	3.8	-1.2
COC(=O)c1c(C)[nH]c(C(=O)C(C)OC(=O)C2CC(=O)N(c3ccc(C)cc3)C2)c1C (stereo not drawn)	6.5	-3.4	-5.5	-2.6	3.7	-22.7*
Cc1noc(C)c1NC(=O)N(C)C[C@@H]1Oc2ccc(NC(=O)NC(C)C)cc2CC(=O)N([C@@H](C)CO)C[C@@H]1C	-12.5	3.1	-3.0	-1.3	106.4*	.
OC[C@H]1Nc2ccc(-c3cccc(F)c3)cc2[C@@H]2[C@H]1CCN2Cc1ccc(F)cc1	32.7	24.3	-21.2	7.5	-3.5	-54.7
COCC(=O)N(C)C1(c2nnnn2CCOC(=O)Nc2cccc3ccccc23)CCCC1	97.6*	.	0.0	.	3.1	.
SMILES	C2C12 statin	S100A4 MyoIIA	PGC1a acetyl inh	SIRT5 block	Cneo AK release	rRNA inh HTS
COc1cccc(-c2cnc3c(c2)C(=O)N([C@@H](C)CO)C[C@@H](C)[C@H](CN(C)Cc2ccncc2)O3)c1	-5.3	-2.5	-1.0	-0.5	7.3	-4.3
Cc1ccc(S(=O)(=O)N(C)C[C@@H]2Oc3cc(C#Cc4ccncc4)ccc3S(=O)(=O)N([C@@H](C)CO)C[C@@H]2C)cc1	-21.2	-31.8	36.1	16.1*	-2.0	0.3
CCCNC(=O)C[C@H]1CC[C@H]2[C@@H](COC[C@@H](O)CN2Cc2ccc(Cl)c(Cl)c2)O1	20.3	0.0	2.4	0.1	52.2	-4.0
CN(C)S(=O)(=O)c1cccc(NC(=O)c2cc3c(=O)n4ccccc4nc3s2)c1	-3.4	-1.1	.	16.0*	.	4.0
C[C@@H]1CN([C@@H](C)CO)C(=O)c2c(c3ccccc3n2C)-c2ccccc2CO[C@H]1CN(C)C(=O)Nc1cccc(C(F)(F)F)c1	.	.	.	.	.	0.4
CNC(=O)C[C@@H]1CC[C@@H]2[C@H](COC[C@H](O)CN2S(=O)(=O)c2ccc(Oc3ccccc3)cc2)O1	5.4	8.5	7.6	1.9	-2.6	1.1
COc1ccccc1C#Cc1ccc2c(c1)[C@H]1[C@H](CCN1C(=O)c1ccc(F)cc1)[C@@H](CO)N2	.	-0.2	.	17.6*	.	1.8
CCOC(=O)c1cnc(-n2nc(C)cc2C)nc1NC1CCCC1	.	-19.2	-1.4	0.4	20.9	-48.9*
Cc1ccc(O)c(C(=O)c2cc(C#N)c(=O)n(CC3CCCO3)c2)c1 (stereo not drawn)	95.3*	.	-6.7	.	.	.
C[C@@H]1CCCCO[C@H](CN(C)S(=O)(=O)c2ccc(Cl)cc2)[C@H](C)CN([C@@H](C)CO)C(=O)c2cc(N(C)C)ccc2O1	-26.4	0.5	-26.1	20.6*	2.1	-6.9
Cc1noc(C)c1S(=O)(=O)N(C)C[C@@H]1Oc2ccc(NS(C)(=O)=O)cc2C(=O)N([C@H](C)CO)C[C@@H]1C	11.8	.	-11.0	.	.	.
CO[C@H]1O[C@H](CO)[C@@H](OC(=O)Nc2ccc3c(c2)OCO3)[C@H](OC(=O)Nc2ccccc2)[C@H]1OC(=O)Nc1ccccc1	.	13.2	-4.6	-1.4	-1.6	.
CC(C)CC#Cc1cnc2c(c1)C(=O)N([C@@H](C)CO)C[C@H](C)[C@H](CN(C)C(=O)c1ccc3c(c1)OCO3)O2	21.2	4.0	13.2	2.6	85.2*	-0.9
O=C(NC1CCCCC1)[C@H]1[C@H](CO)[C@H]2Cn3c(cccc3=O)[C@H]2N1C(=O)CC1CC1	0.5	102.1*	1.8	8.2	1.7	1.5
Cc1ccccc1C(=O)Nc1ccc(C(=O)N/N=C/c2ccncc2)cc1	.	-1.9	-12.0	-0.7	.	-28.6*
Cc1noc(C)c1NC(=O)N[C@@H]1C=C[C@@H](CC(=O)NCc2ccc(Cl)c(Cl)c2)O[C@@H]1CO	1.7	-12.2	0.0	13.5	-0.3	-0.4
CCCN1C[C@H](C)[C@H](OC)CN(C)C(=O)c2ccc(NS(=O)(=O)c3ccccc3)cc2OC[C@@H]1C	-4.7	43.8	1.9	-2.1	-1.4	0.4
CCC(=O)N1[C@H](C(=O)NC2CCCCC2)[C@@H](CO)[C@@H]2Cn3c(cccc3=O)[C@@H]21	-18.6	0.6	.	-2.0	-2.5	1.5

From PubChem
